Test results reported in ChEMBL document CHEMBL1961794, “Regulation of circadian behaviour and metabolism by synthetic REV-ERB agonists” (Nature, 2012).
Activity calls are given as the source filed them. The calls are words filed in the database; no cut-off is given here.

Experiments:
Mus musculus [1] = test: Change in plasma IL-6 in diet-induced obese mice over 30 days at 100 mg/kg ip; type: functional, organism-based; set-up: dose 100 mg/kg; settings: C57BL/6
Mus musculus [2] = test: Change in plasma triglycerides in diet-induced obese mice over 30 days at 100 mg/kg ip; type: functional, organism-based; set-up: dose 100 mg/kg; settings: C57BL/6
Mus musculus [3] = species on record: Mus musculus; test: Inhibition of circadian oscillations in SCN explants from Per2-luc transgenic mouse; type: functional, tissue-based
[4] = Decrease in wheel-running behavior in mice in constant darkness; type: functional; settings: Mus musculus
[5] = Toxicity in CL57BL6 mice after 7 days treatment at 100 mg/kg b.i.d in hematology screen; type: organism-based, C57BL/6; set-up: dose 100 mg/kg; settings: mouse, in vivo, 168 h
In short: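 Vehicle-controlled C57Bl6 mice dosed chronically at 100 mg/kg b.i.d. for 7 days. Complete blood count: WBC, neutrophil, lymphocyte, monocyte, eosinophil and basophil counts and percentages; RBC, Hb, HCT, MCV, MCH, MCHC, RDW, platelet count and MPV. Mean ± s.e.m., n=6.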

[6] = biological target: T1, Nuclear receptor subfamily 1 group D member 1 (Homo sapiens, UniProt P20393); test: REV-ERB-alpha mediated transcriptional suppression at Bmal1 promoter in HEK293 cell reporter assay; type: functional, cell-based
T1 sequence (P20393 whole entry): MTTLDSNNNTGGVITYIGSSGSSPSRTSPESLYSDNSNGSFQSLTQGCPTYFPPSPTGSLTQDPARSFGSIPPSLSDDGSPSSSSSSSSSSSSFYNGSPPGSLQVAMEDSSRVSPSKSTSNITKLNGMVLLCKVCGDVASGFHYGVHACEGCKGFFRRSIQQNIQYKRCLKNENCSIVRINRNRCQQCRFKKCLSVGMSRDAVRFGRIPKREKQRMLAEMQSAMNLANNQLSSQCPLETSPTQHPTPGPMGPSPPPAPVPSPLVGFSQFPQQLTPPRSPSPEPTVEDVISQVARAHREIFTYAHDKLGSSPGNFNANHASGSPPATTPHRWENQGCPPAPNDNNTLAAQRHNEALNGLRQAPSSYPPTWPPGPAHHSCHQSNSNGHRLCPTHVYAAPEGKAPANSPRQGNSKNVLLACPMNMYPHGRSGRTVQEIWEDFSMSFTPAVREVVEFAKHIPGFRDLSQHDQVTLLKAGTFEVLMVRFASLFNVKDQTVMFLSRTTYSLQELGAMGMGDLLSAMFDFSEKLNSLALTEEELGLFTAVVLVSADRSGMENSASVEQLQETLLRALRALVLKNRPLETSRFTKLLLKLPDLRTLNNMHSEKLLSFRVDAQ

[7] = Plasma concentration after 2 hours at 10mg/kg ip dose (10mg/ml suspension in 10%DMSO/10%Tween80); type: ADME, organism-based; settings: mouse, read-out: Conc_plasma
In short: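 Mice received a single 10 mg/kg i.p. dose as a 10 mg/ml suspension in DMSO/Tween80/water (10/10/80). Plasma was sampled at 1, 2, 4 and 8 h post-injection and drug concentration reported in μM. Mean ± s.e.m., n=3.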

[8] = biological target: T1, Nuclear receptor subfamily 1 group D member 1; test: Increased REV-ERB-alpha LBD dependent repressor activity in HEK293 cell reporter assay; type: cell-based; settings: read-out: IC50
Fibroblast = test: Inhibition of circadian oscillations in fibroblasts from Per2-luc transgenic mice; type: functional, cell-based; settings: Mus musculus
In short: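 Fibroblasts (MEFs) were isolated from Per2^luc transgenic mice and treated with 5 μM compound. Circadian oscillation amplitude was followed by continuous bioluminescence recording in two independent experiments.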

| Structure (SMILES) | Plasma IL-6 (Mus musculus [1]) [%] | Plasma triglyceride (Mus musculus [2]) [%] | Reduced_circadian_oscillation (Mus musculus [3]) | ED50 [4] [mg/kg] | Toxicity [5] | IC50 [6] | concentration at 2 h [7] [nM] | IC50 [8] | Reduced_circadian_oscillation (Fibroblast) |
| --- | --- | --- | --- | --- | --- | --- | --- | --- | --- |
| CCOC(=O)N1CCC(CN(Cc2ccc(Cl)cc2)Cc2ccc([N+](=O)[O-])s2)C1 (centres undefined) [SR9009] | -72 | -12 |  |  |  |  |  |  |  |
| CCCCCNC(=O)N1CCC(CN(Cc2ccc(Cl)cc2)Cc2ccc([N+](=O)[O-])s2)C1 (centres undefined) [SR9011] |  |  | Active | 56 | Not Toxic | 620 nM (agonist) | 530 | 790 nM (agonist) | Active |
